Consider 22 molecules from article PMC4712096 (The FEBS journal, 2015).

For one data set, the system named is H9 cells. In words: Alkaline comet assay in H9 cells. To be noted: no radiation; Tail DNA % and Olive Tail Moment. The class given is cell-based. The essentials:
(§1)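 Alkaline comet assay. One day after culturing, cells were pre-treated or not with peptides for 2 h, then γ-irradiated (4 Gy) or mock-irradiated. Cells were embedded in low-melting agarose. Lysis was 2 h in ice-cold 2.5 M NaCl, 100 mM EDTA, 10 mM Tris pH 10, 1% Triton X-100 and 10% DMSO. DNA was unwound 20 min at 4°C in NaOH/EDTA pH 13 and electrophoresed 45 V, 20 min. Slides were neutralised and stained with ethidium bromide. Tail DNA % and Olive tail moment were scored from random fields.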

A further data set concerns the target A3G (Homo sapiens, UniProt Q9HC16). In words: Inhibition of deamination activity of purified A3G. The class given is biochemical.
The next data set relates to SupT1 cells. Put plainly: Alkaline comet assay in SupT1 cells. The class given is cell-based. To be noted: no radiation; Tail DNA % and Olive Tail Moment. The procedure, abridged: as §1
Data set [1] has as its target APOBEC3G (A3G), wild type, C-terminal His6 tag (human) (UniProt Q9HC16).
Data set [2] has as its target APOBEC3G (A3G), wild type, C-terminal His6 tag (human, UniProt Q9HC16 1-384). In words: cell-based or functional assay.

Peptide text beside a SMILES is read from it.

Chain of A3G (Q9HC16 whole entry): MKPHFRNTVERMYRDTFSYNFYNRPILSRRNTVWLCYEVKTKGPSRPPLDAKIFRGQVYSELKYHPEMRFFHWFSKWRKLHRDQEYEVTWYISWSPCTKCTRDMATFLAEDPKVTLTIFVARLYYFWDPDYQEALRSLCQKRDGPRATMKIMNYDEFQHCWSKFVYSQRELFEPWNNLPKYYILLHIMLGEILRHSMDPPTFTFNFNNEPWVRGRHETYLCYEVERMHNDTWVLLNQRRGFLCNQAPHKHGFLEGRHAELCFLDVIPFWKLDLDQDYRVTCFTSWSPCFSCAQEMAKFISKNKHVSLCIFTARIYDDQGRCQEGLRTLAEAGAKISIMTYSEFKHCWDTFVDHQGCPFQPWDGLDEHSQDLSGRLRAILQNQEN
Chain of APOBEC3G (A3G), wild type, C-terminal His6 tag (human) (Q9HC16 whole entry): as above
Chain of APOBEC3G (A3G), wild type, C-terminal His6 tag (Q9HC16 whole entry): as above

As a reminder, the IC50 is the concentration needed to halve the response being measured. Read a high IC50 as a need for much substance. Turning to `CC(C)C[C@H](NC(=O)[C@H](CCCNC(=N)N)NC(=O)[C@H](C)N)C(=O)N[C@@H](Cc1ccc(O)cc1)C(=O)N[C@@H](Cc1ccc(O)cc1)C(=O)N[C@@H](Cc1ccccc1)C(=O)N[C@@H](Cc1c[nH]c2ccccc12)C(=O)N[C@@H](CC(=O)O)C(=O)N[C@H](C(=O)O)[C@@H](C)O` [Peptide A3F304-312] (H-ARLYYFWDT-OH), the “DNA damage in non-irradiated H9 cells (comet assay)” value in the data set with H9 cells is “did not induce breaks”. Besides, on A3G, it took 8 µM to reach half-maximal inhibition (IC50). In addition, the “DNA damage in non-irradiated SupT1 cells (comet assay)” value with SupT1 cells is on record as “did not induce breaks”.
`CC(C)C[C@H](NC(=O)[C@@H](N)CCCNC(=N)N)C(=O)N[C@@H](Cc1ccc(O)cc1)C(=O)N[C@@H](Cc1ccc(O)cc1)C(=O)N[C@@H](Cc1ccccc1)C(=O)N[C@@H](Cc1c[nH]c2ccccc12)C(=O)N[C@@H](CC(=O)O)C(=O)O` [Peptide A3F305-311] (H-RLYYFWD-OH): the “DNA damage in non-irradiated H9 cells (comet assay)” value with H9 cells is reported as “did not induce breaks”. The IC50 against A3G was 1 µM. In the data set on SupT1 cells, the “DNA damage in non-irradiated SupT1 cells (comet assay)” value is recorded as “did not induce breaks”.
At A3G, `CC(C)C[C@H](NC(=O)[C@H](Cc1ccc(O)cc1)NC(=O)[C@@H](NC(=O)[C@H](CCC(=O)O)NC(=O)[C@H](Cc1cnc[nH]1)NC(=O)[C@H](CCCNC(=N)N)NC(=O)CNC(=O)[C@H](CCCNC(=N)N)NC(=O)[C@@H](NC(=O)[C@@H](N)Cc1c[nH]c2ccccc12)C(C)C)[C@@H](C)O)C(=O)N[C@@H](CS)C(=O)N[C@@H](Cc1ccc(O)cc1)C(=O)N[C@@H](CCC(=O)O)C(=O)N[C@H](C(=O)N[C@@H](CCC(=O)O)C(=O)O)C(C)C` [Peptide A3G211-225] (H-WVRGRHETYLCYEVE-OH) returned an IC50 of 10 µM.
Same read-out and setting: the result for `CSCC[C@H](NC(=O)[C@@H](N)CCCNC(=N)N)C(=O)N[C@@H](Cc1c[nH]cn1)C(=O)N[C@@H](CC(N)=O)C(=O)N[C@@H](CC(=O)O)C(=O)N[C@H](C(=O)N[C@@H](Cc1c[nH]c2ccccc12)C(=O)N[C@H](C(=O)N[C@@H](CC(C)C)C(=O)N[C@@H](CC(C)C)C(=O)N[C@@H](CC(N)=O)C(=O)N[C@@H](CCC(N)=O)C(=O)N[C@@H](CCCNC(=N)N)C(=O)N[C@@H](CCCNC(=N)N)C(=O)NCC(=O)O)C(C)C)[C@@H](C)O` [Peptide A3G226-240] (H-RMHNDTWVLLNQRRG-OH) reads 60 µM; that for `CSCC[C@H](NC(=O)[C@H](Cc1c[nH]cn1)NC(=O)[C@H](Cc1c[nH]cn1)NC(=O)[C@H](CCCCN)NC(=O)[C@@H](N)C(C)C)C(=O)N[C@@H](Cc1ccc(O)cc1)C(=O)N[C@H](C(=O)N[C@@H](CO)C(=O)NCC(=O)N[C@@H](CCCCN)C(=O)N[C@@H](C)C(=O)N[C@@H](CCCNC(=N)N)C(=O)O)C(C)C` [Vif25-36], 50 µM.
For the molecule `CSCC[C@H](NC(=O)[C@H](Cc1c[nH]cn1)NC(=O)[C@H](Cc1c[nH]cn1)NC(=O)[C@H](CCCCN)NC(=O)[C@@H](N)C(C)C)C(=O)N[C@@H](Cc1ccc(O)cc1)C(=O)N[C@H](C(=O)N[C@@H](CO)C(=O)NCC(=O)N[C@@H](CCCCN)C(=O)N[C@@H](C)C(=O)N[C@@H](CCCNC(=N)N)C(=O)NCC(=O)N[C@@H](Cc1c[nH]c2ccccc12)C(=O)N[C@@H](Cc1ccccc1)C(=O)O)C(C)C` [Vif25-39], the “DNA damage in non-irradiated H9 cells (comet assay)” value with H9 cells is reported as “did not induce any damage”. Besides, 0.6 µM corresponded to half-maximal inhibition at A3G (IC50). Further, the “DNA damage in non-irradiated SupT1 cells (comet assay)” value in the data set with SupT1 cells is listed as “did not induce any damage”.
As a reminder, the Ki is a dissociation constant, usually derived from enzyme kinetics or from competition with a known ligand. As for `CC[C@H](C)[C@H](N)C(=O)N[C@@H](Cc1c[nH]cn1)C(=O)N[C@@H](CC(C)C)C(=O)N[C@@H](Cc1ccc(O)cc1)C(=O)N[C@@H](Cc1ccc(O)cc1)C(=O)N[C@@H](Cc1ccccc1)C(=O)N[C@@H](CC(=O)O)C(=O)N[C@@H](CS)C(=O)N[C@@H](Cc1ccccc1)C(=O)O` [Vif107-115] (H-IHLYYFDCF-OH), the “DNA damage in non-irradiated H9 cells (comet assay)” value in the data set on H9 cells is “did not induce any damage”. For the same molecule, at A3G, the Ki is about 1.71 µM. Further, the “DNA damage in non-irradiated SupT1 cells (comet assay)” value in the data set with SupT1 cells is recorded as “did not induce any damage”.
`CSCC[C@H](NC(=O)[C@H](Cc1c[nH]cn1)NC(=O)[C@H](Cc1c[nH]cn1)NC(=O)[C@H](C)NC(=O)[C@@H](N)C(C)C)C(=O)N[C@@H](Cc1ccc(O)cc1)C(=O)N[C@H](C(=O)N[C@@H](CO)C(=O)NCC(=O)N[C@@H](CCCCN)C(=O)N[C@@H](C)C(=O)N[C@@H](CCCNC(=N)N)C(=O)NCC(=O)N[C@@H](Cc1c[nH]c2ccccc12)C(=O)N[C@@H](Cc1ccccc1)C(=O)O)C(C)C` [Vif 25-39 (26A)] showed an IC50 against A3G of 8 µM. This counts as single-digit micromolar.
Still for that read-out and setting: the result for `CSCC[C@H](NC(=O)[C@H](C)NC(=O)[C@H](C)NC(=O)[C@H](C)NC(=O)[C@@H](N)C(C)C)C(=O)N[C@@H](Cc1ccc(O)cc1)C(=O)N[C@H](C(=O)N[C@@H](CO)C(=O)NCC(=O)N[C@@H](CCCCN)C(=O)N[C@@H](C)C(=O)N[C@@H](CCCNC(=N)N)C(=O)NCC(=O)N[C@@H](Cc1c[nH]c2ccccc12)C(=O)N[C@@H](Cc1ccccc1)C(=O)O)C(C)C` [Vif 25-39 (26AAA28)] (H-VAAAMYVSGKARGWF-OH) reads 10 µM; that for `CSCC[C@H](NC(=O)[C@H](C)NC(=O)[C@H](C)NC(=O)[C@H](CCCCN)NC(=O)[C@@H](N)C(C)C)C(=O)N[C@@H](Cc1ccc(O)cc1)C(=O)N[C@H](C(=O)N[C@@H](CO)C(=O)NCC(=O)N[C@@H](CCCCN)C(=O)N[C@@H](C)C(=O)N[C@@H](CCCNC(=N)N)C(=O)NCC(=O)N[C@@H](Cc1c[nH]c2ccccc12)C(=O)N[C@@H](Cc1ccccc1)C(=O)O)C(C)C` [Vif 25-39 (27AA28)] (H-VKAAMYVSGKARGWF-OH), 4.5 µM.
As to Vif25-36 (peptide), in data set [1], the IC50 of inhibition of ssDNA deamination by purified A3G is 50 µM.
In turn, Vif25-39 (peptide) came in with an IC50 of inhibition of ssDNA deamination by purified A3G in data set [1] of 0.6 µM.
On the same count and under the same terms, the result for Vif26-39 (peptide) reads 80 µM; that for Vif105-119 (peptide), 0.1 µM; that for Vif 25-39 (26A) (peptide), 8 µM.
Vif 25-39 (26AAA28) (peptide) came in with an IC50 of inhibition of ssDNA deamination by purified A3G in data set [1] of 10 µM.
Still for that read-out and setting: the result for Vif 25-39 (27AA28) (peptide) reads 4.5 µM; that for RMHNDTWVLLNQRRG [A3G226-240], 60 µM.
Same read-out and setting: as for WVRGRHETYLCYEVE [A3G211-225], the figure is 10 µM; as for ARLYYFWDT [A3F304-312], 8 µM.
For IHLYYFDCF [Vif107-115], the “IC50 of inhibition of ssDNA deamination by purified A3G” value in data set [2] turned out to be 0.1 µM.
Take RLYYFWD [A3F305-311]: the IC50 of inhibition of ssDNA deamination by purified A3G in data set [1] is 1 µM.
